Source: PubChem BioAssay
Compounds with a hit are over-represented: about 2.4% of the library has one in this group of screens.
MT1-MMP act inh = inhibitors of human MT1-MMP activation; P50281; HT1080 RFP-PRO-GFP cells, GFP/RFP ratio fluorescence, overnight; percent of plate control window, DMSO zero; GFP/RFP ratio change, % at 20 µM; 360,000 tested, 0.061% active; AID 651647;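 active means GFP/RFP ratio change of at least 30% with cell ATP level not reduced by more than half and red fluorescence within 50% of control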
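Assay system: HT1080 RFP-PRO-GFP cells. Benchmarks: DMSO vehicle wells and RFP-L50D-GFP reporter cell wells. Times: overnight cell settling, then overnight compound exposure, 37 °C, 5% CO2. Compound: 20 µM single dose, 1% DMSO. Read-out basis: GFP/RFP fluorescence ratio.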
DAGLB inhibitor = diacylglycerol lipase beta (human) inhibition | Q8NCG7 | HEK293T DAGLB membrane lysate, EnzChek fluorogenic substrate | inhibition, % at 5.17 µM | 340,000 tested, 0.059% active | AID 504411; in the data active means inhibition above about 34%;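 further: 0% = enzyme with vehicle and 100% = wells lacking enzyme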
Myeloid diff MLP = promotes myeloid progenitor differentiation. calls only at 10 µM. 360,000 tested, 1% active. ER-HoxA9 myeloid progenitors, lysozyme-GFP differentiation, flow cytometry. AID 624256;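 active means normalized GFP-positive differentiation at or above the plate's own cutoff, the solvent-only control mean plus 3 SD; inconclusive means no clear call, values can overlap the other calls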;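 further: cells exposed to compound for four days before flow analysis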
SENP1 FRET inh = inhibitors of human SENP1 SUMO protease catalytic domain; 360,000 tested, 0.21% active; recombinant SENP1 catalytic domain, CyPet-SUMO1-YPet FRET cleavage; inhibition, % at 10 µM; AID 624204; Q9P0U3;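 active means inhibition at least 30% at 10 µM, raw YFP signal under a set limit, fluorescence ratio 0.5 to 1.5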;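 further: 0% = enzyme with DMSO and 100% = no enzyme wells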
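material = recombinant human SENP1 catalytic domain, His6-tagged | quantity = 20 pM enzyme | reagent = 25 nM SUMO1 FRET substrate | compound dosing = 10 µM single point, 0.5% DMSO | timing = 50 min enzyme reaction, room temperature, light-protected | detection = FRET, CFP and YFP emission | control set = no-enzyme low, enzyme-DMSO high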
beta cell repl = MIN6 beta-cell proliferation induction; 330,000 tested, 0.29% active; MIN6 cells proliferation, ATPlite luminescence, 48 h; cells starved in 0.2% serum; 100% = growth in 10% serum; proliferation, % at 10 µM;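 active means compounds whose signal lies at least 3.5 SD above the mean of all wells on their plate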;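 further: 0% = DMSO-treated cells in low-serum medium and 100% = 10% serum control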
CendR NRP1 mod = NRP-1/CendR interaction modulation | AID 602438 | FAM-RPARPAR peptide binding to NRP-1, fluorescence polarization | inhibition, % at 25 µM | O14786 | 360,000 tested, 0.85% active;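 active means inhibition or corrected inhibition above about 18%, plus a signal ratio from 0.5 to 1.5, limit read from the data, passing the limit was not always enough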
Numbers without * were called inactive; i = inactive; ? = inconclusive; nt = no result shown; + = active, no number.

SMILES	MT1-MMP act inh	DAGLB inhibitor	Myeloid diff MLP	SENP1 FRET inh	beta cell repl	CendR NRP1 mod
Cc1cccc(C)c1-n1c(C)nn(CCOc2ccccc2)c1=O	-1.5	0.2	+	0.7	0.8	-1.8
CCN(CC)c1ccc(/C=N/N(c2ccccc2)c2ccccc2)c(O)c1	3.7	-6.1	i	-25.1	-2.7	-24.8
Nc1ncnc(Nc2ccc(S(N)(=O)=O)cc2)n1	2.4	-0.3	i	-4.7	nt	10.6
COc1cc(/C=C/C(=O)OCC(=O)N(C)Cc2ccccc2)ccc1O	7.3	0.1	i	-62.0	-1.1	17.8
CSc1nsc(/C=C/Nc2ccc(O)cc2C)c1C#N	2.2	9.4	+	-23.6	-5.5	-153.0
Fc1ccc(C2=CC(c3ccco3)n3ncnc3N2)cc1 (stereo unspecified)	-82.5	-15.5	i	-27.7	-1.3	37.7*
O=C(Nc1ccccc1NC(=O)NC1CCCCC1)NC1CCCCC1	1.7	0.3	i	0.9	-2.2	0.4
COc1ccc(OC)c(NC(=O)COC(=O)CC2CCCCC2)c1	1.2	-7.4	i	0.8	4.8	-7.0
O=C(NCc1ccccc1Br)c1cccc2c1C(=O)c1ccc(N3CCC(Cc4ccccc4)CC3)cc1S2(=O)=O	-103.3	-1.8	+	-31.2	-2.6	-53.0
CC(NC(=O)CNC(=O)[C@@H]1Cc2ccccc2CN1)c1ccccc1 (stereo partly specified)	0.2	0.3	i	1.8	-0.2	-0.1
O=C(CN1C2=NCCN2c2ccccc21)c1ccco1	-4.5	-0.8	i	0.6	0.3	32.0*
O=C(NCc1cc(C(F)(F)F)cc(C(F)(F)F)c1)C1CC(c2ccccc2F)=NO1 (stereo unspecified)	-0.1	-11.4	i	3.8	-2.6	27.7*
O=C1C=C(c2ccc(Oc3ccccc3)cc2)C[C@@H](c2ccc(Cl)cc2)C1	7.6	-18.0	i	1.2	-4.7	32.3*
O=C1Cc2cc(S(=O)(=O)N3CCN(c4ccc(C(=O)O)cc4)CC3)ccc2N1	3.3	nt	i	-0.7	nt	-16.2
CC1CCN(CCCNC(=O)CN2C(=O)CSc3ccc(S(=O)(=O)N4CCOCC4)cc32)CC1	-1.0	1.1	i	1.6	1.8	8.8
NC(=S)N1N=C(c2ccccc2)CC1=O	0.5	-1.4	i	-0.6	nt	9.5
CCOc1ccc(OCc2ccc(C(=O)N3CCCC3)o2)cc1	-5.3	-1.3	i	4.2	1.9	-3.3
NC(=O)C1CCN(c2nc(-c3ccc(F)cc3)cs2)CC1	1.1	3.5	+	2.5	-1.3	11.0
O=C(NCc1ccccc1)C1C(=O)Nc2ccccc2C(=O)N1c1ccc2c(c1)OCCO2 (stereo unspecified)	-5.1	nt	i	2.3	nt	7.9
c1ccc(Nc2ccc3c4c(cccc24)CC3)cc1	-106.4	-18.5	+	50.0	-4.0	127.9
COc1ccc(C(=S)N2CCOCC2)cc1OC(=O)c1cc(OC)c(OC)c(OC)c1	4.9	-3.2	+	2.5	0.0	8.5
O=C(Nc1ccc(Cl)c(C(F)(F)F)c1)[C@@H]1CC=C[C@@H]2CCN(Cc3ccc(Cl)c(Cl)c3)C(=O)[C@@H]21	1.8	-7.5	i	1.7	-7.4	-0.7
Cc1ccc(CO/N=C\Cc2snc(Sc3ncc(C(F)(F)F)cc3Cl)c2C#N)cc1	-15.5	-6.6	+	-58.8	-6.8	-37.4
COc1ccc(NC(=O)c2c(Cl)cnn2C)c(C)c1	1.2	-1.3	i	0.2	-2.7	-3.3
CCCCNc1c(-c2ccc(SC(C)CC)cc2)nc2cnccn12 (stereo unspecified)	-44.3	-4.3	+	-31.7	-6.2	-8.8
Cc1ccc(-n2c(-c3ccco3)nc3nc4ccccc4nc32)cc1	-15.0	-1.8	i	-44.2	0.8	-48.5
COc1ccc2[nH]c(C)c(CCN(Cc3cccs3)C(=S)Nc3cccc(F)c3)c2c1	-57.7	0.2	+	36.5	-6.2	-14.3
